Laboratory results: ChEMBL document CHEMBL1909632, “New aldehyde and vinylsulfone proteasome inhibitors for targeted melanoma therapy” (Eur J Med Chem, 2011)
Peptide text beside a SMILES is read from it. * marks the point of attachment. Cbz = O=C(OCc1ccccc1)*

Key:
[1] = Cytotoxicity against human IPC227F cells after 48 hrs using Hoechst 33342 dye-based fluorescence microplate reader; assay type: functional, cell-based
Method in brief: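 Attached IPC227F human ocular melanoma cells were seeded and grown 24 h at 37 °C, 5% CO2, in DMEM with 10% fetal calf serum. Cells were then given fresh medium with increasing drug concentrations from DMSO stocks (DMSO final 0.025%) for 48 h, PBS-washed and frozen at -80 °C. Hoechst 33342 staining followed at room temperature in the dark. Fluorescence was read at 360/460 nm, survival was expressed as % of untreated control, and IC50 determined.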

[2] = Drug uptake in tumor of mouse xenografted with mouse B16 cells assessed per gram of tissue after 72 hrs; assay type: ADME, Neoplasm; settings: in vivo
[3] = Drug uptake in tumor of mouse xenografted with mouse B16 cells assessed per gram of tissue after 3 hrs; assay type: ADME, Neoplasm; settings: in vivo
[4] = Drug uptake in tumor of mouse xenografted with mouse B16 cells after 6 hrs; assay type: ADME, Neoplasm; settings: in vivo
[5] = Drug uptake in tumor of mouse xenografted with mouse B16 cells assessed per gram of tissue after 15 mins; assay type: ADME, Neoplasm; settings: in vivo, 0.25 h
[6] = Ratio of drug level in tumor to blood in mouse; assay type: ADME, organism-based

SMILES	IC50 [1]	other results
CCCN(CCC)CCCCNC(=O)c1ccc(C(=O)N[C@@H](CC(C)C)C(=O)N[C@@H](CC(C)C)C(=O)N[C@H](C=O)CC(C)C)cc1	4.18 µM	
CCN(CC)CCNC(=O)c1ccc(C(=O)N[C@@H](Cc2ccccc2)C(=O)N[C@H](/C=C/S(C)(=O)=O)CC(C)C)cc1	94.5 µM	
CCN(CC)CCNC(=O)c1ccc(C(=O)N[C@@H](CC(C)C)C(=O)N[C@@H](CC(C)C)C(=O)N[C@H](/C=C/S(C)(=O)=O)CC(C)C)cc1	28.7 µM	
CCN(CC)CCNC(=O)c1ccc(C(=O)N[C@@H](Cc2ccccc2)C(=O)N[C@@H](CC(C)C)C(=O)N[C@H](/C=C/S(C)(=O)=O)CC(C)C)cc1	120 µM	
CCCN(CCC)CCCCNC(=O)c1ccc([125I])cc1		Drug uptake [2]: 3.2%
CCN(CC)CCNC(=O)c1ccc(C(=O)N[C@@H](Cc2ccccc2)C(=O)N[C@H](C=O)CC(C)C)cc1	20.9 µM	
CCN(CC)CCNC(=O)c1ccc(C(=O)N[C@@H](CC(C)C)C(=O)N[C@@H](CC(C)C)C(=O)N[C@H](C=O)CC(C)C)cc1	0.64 µM	
CC(C)C[C@@H](C=O)NC(=O)[C@H](CC(C)C)NC(=O)[C@H](CC(C)C)NC(=O)OCc1ccccc1 [MG-132] (Cbz-Leu-Leu-Leu-aldehyde)	0.077 µM	
CCN(CC)CCNC(=O)c1ccc(C(=O)N[C@@H](CC(C)C)C(=O)N[C@@H](CC(C)C)C(=O)N[C@H](C=O)CC(C)C)c([125I])c1		Drug uptake [3]: 1.2%; Drug uptake [4]: 1.2%; Drug uptake [5]: 2.7%; Kp [6]: ≥ 1
CCCN(CCC)CCNC(=O)c1ccc(C(=O)N[C@@H](CC(C)C)C(=O)N[C@@H](CC(C)C)C(=O)N[C@H](C=O)CC(C)C)cc1	0.71 µM	
CCN(CC)CCNC(=O)c1ccc(C(=O)N[C@@H](Cc2ccccc2)C(=O)N[C@@H](CC(C)C)C(=O)N[C@H](C=O)CC(C)C)cc1	11.9 µM	
